Measurements as given in ChEMBL document CHEMBL1123146, “Design, synthesis, and evaluation of omega-iodovinyl- and omega-iodoalkyl-substituted methyl-branched long-chain fatty acids” (J Med Chem, 1985).

Columns and labels:
[1] = system: Rattus norvegicus; test: Concentration was measured in mean heart/blood tissue of unfasted Fischer 344 rats administered intravenously after 4 hr (radiolabeled with [125I]-; assay type: ADME, organism-based; conditions: other tissue, iv
[2] = system: Rattus norvegicus; test: Concentration was measured in heart tissue of unfasted Fischer 344 rats administered intravenously after 60 minute (radiolabeled with [125I]-; assay type: ADME, organism-based; conditions: in vivo, iv, 1 h
Method in brief: (§1)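 Female Fischer 344 rats, 10-12 weeks old, 170-200 g, with food and water ad libitum. The 125I-fatty acid was taken up in ethanol, added dropwise to stirred 6% BSA at ~40 °C (final ethanol 10%), filtered, and given as 0.5 mL via lateral tail vein under ether anesthesia. Rats were killed by cervical fracture; blood was taken by cardiac puncture. Organs were rinsed, blotted, weighed and gamma-counted against injectate standards to give %ID/g. Five rats per time point.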

[3] = system: Rattus norvegicus; test: Concentration was measured in liver tissue of unfasted Fischer 344 rats administered intravenously after 4 hr (radiolabeled with [123I]-; assay type: ADME, organism-based; conditions: in vivo, iv
[4] = system: Rattus norvegicus; test: Concentration was measured in thyroid tissue of unfasted Fischer 344 rats administered intravenously after 5 minute (radiolabeled with [123I]-; assay type: ADME, organism-based, Thyroid gland; conditions: in vivo, iv, 5 min
[5] = system: Rattus norvegicus; test: Concentration was measured in liver tissue f unfasted Fischer 344 rats administered intravenously after 30 minute (radiolabeled with [125I]-; assay type: ADME, organism-based; conditions: in vivo, iv, 0.5 h; method in brief: as §1
[6] = system: Rattus norvegicus; test: Concentration was measured in lungs tissue of unfasted Fischer 344 rats administered intravenously after 60 minute (radiolabeled with [125I]-; assay type: ADME, organism-based, Lung; conditions: in vivo, iv, 1 h; method in brief: as §1
[7] = system: Rattus norvegicus; test: Concentration was measured in mean heart/blood tissue of unfasted Fischer 344 rats administered intravenously after 4 hr (radiolabeled with [123I]-; assay type: ADME, organism-based; conditions: in vivo, iv
[8] = system: Rattus norvegicus; test: Concentration was measured in blood tissue of unfasted Fischer 344 rats administered intravenously after 5 minute (radiolabeled with [125I]-; assay type: ADME, organism-based; conditions: in vivo, iv, 5 min; method in brief: as §1
[9] = system: Rattus norvegicus; test: Concentration was measured in kidney tissue of unfasted Fischer 344 rats administered intravenously after 60 minute (radiolabeled with [125I]-; assay type: ADME, organism-based; conditions: in vivo, iv, 1 h; method in brief: as §1
[10] = system: Rattus norvegicus; test: Concentration was measured in mean heart/blood tissue of fasted Fischer 344 rats administered intravenously after 60 minute (radiolabeled with [123I]-; conditions: in vivo, iv, 1 h
[11] = system: Rattus norvegicus; test: Concentration was measured in heart tissue of unfasted Fischer 344 rats administered intravenously after 4 hr (radiolabeled with [125I]-; assay type: ADME, organism-based; conditions: in vivo, iv
[12] = system: Rattus norvegicus; test: Concentration was measured in kidney tissue of unfasted Fischer 344 rats administered intravenously after 4 hr (radiolabeled with [123I]-; assay type: ADME, organism-based; conditions: in vivo, iv
[13] = system: Rattus norvegicus; test: Concentration was measured in kidney tissue of unfasted Fischer 344 rats administered intravenously after 4 hr (radiolabeled with [125I]-; assay type: ADME, organism-based; conditions: in vivo, iv
[14] = system: Rattus norvegicus; test: Concentration was measured in heart tissue of unfasted Fischer 344 rats administered intravenously after 4 hr (radiolabeled with [123I]-; assay type: ADME, organism-based; conditions: in vivo, iv
[15] = system: Rattus norvegicus; test: Concentration was measured in mean heart/blood tissue of fasted Fischer 344 rats administered intravenously after 30 minute (radiolabeled with [125I]-; conditions: in vivo, iv, 0.5 h
[16] = system: Rattus norvegicus; test: Concentration was measured in tissue of unfasted Fischer 344 rats administered intravenously after 60 minute (radiolabeled with [123I]-; assay type: ADME, organism-based; conditions: in vivo, iv, 1 h

`CC(CCCCCCCCCCCCCC/C=C/I)CC(=O)O.O=C(O)CCCCCCCCCCCCCCCC/C=C/I` (stereo unspecified) was tested, and the Distribution [1] was 2.6%, the Distribution [2] was 2.56% and the Distribution [3] was 1.83%. The Distribution [4] was 22.5%, the Distribution [5] was 4.53% and the Distribution [6] was 0.89%. For the same molecule, the Distribution [7] was 0.96%, the Distribution [8] was 0.91% and the Distribution [9] was 1.3%. For the same molecule, the Distribution [10] was 1.2%, the Distribution [11] was 1.38% and the Distribution [12] was 0.95%. The Distribution [13] was 0.66%, the Distribution [14] was 0.59% and the Distribution [15] was 4.3%. It also gave a Distribution [16] of 102%.
